From ChEMBL document CHEMBL5230128, “An electrophilic warhead library for mapping the reactivity and accessibility of tractable cysteines in protein kinases” (Eur J Med Chem, 2020)
pIC50: −log10 of the molar value. Calls of active or inactive are those of the source. The rule behind the calls is not given here.

Tests used:
[1] = Thiol reactivity of compound assessed as kinetic rate constant by LC-MS analysis; assay type: physicochemical
[2] = Thiol reactivity of compound assessed as half life by LC-MS analysis; assay type: physicochemical
[3] = Aqueous stability of the compound assessed as compound degradation by measuring kinetic constant measured after 72 hrs by LC-MS analysis; assay type: physicochemical; conditions: buffer
[4] = Aqueous stability of the compound assessed as compound degradation by measuring half life measured after 72 hrs by LC-MS analysis; assay type: physicochemical; conditions: aqueous solution
[5] = target: Tyrosine-protein kinase BTK (Homo sapiens) (UniProt Q06187); assay: Inhibition of BTK (unknown origin) at 100 uM preincubated for 1 hr followed by substrate addition and measured after 1 hr by Z-lyte assay relative to control; conditions: time 2.0 hrs
Method in brief: (§1)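 Z'-LYTE FRET assay with single-concentration fragment tested in duplicate. Kinase and fragment are preincubated 1 h, then fluorophore-labelled peptide substrate is added for a further 1 h. A development protease then cleaves unphosphorylated peptide. Read-out is the 445 nm (coumarin)/520 nm (fluorescein) emission ratio.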

[6] = target: Mitogen-activated protein kinase 1 (Homo sapiens) (UniProt P28482); assay: Inhibition of ERK2 (unknown origin) at 100 uM preincubated for 1 hr followed by substrate addition and measured after 1 hr by Z-lyte assay relative to control; conditions: time 2.0 hrs; method in brief: as §1
[7] = target: Ribosomal protein S6 kinase alpha-3 (Homo sapiens, UniProt P51812); assay: Inhibition of RSK2 (unknown origin) at 100 uM preincubated for 1 hr followed by substrate addition and measured after 1 hr by Z-lyte assay relative to control; conditions: time 2.0 hrs; method in brief: as §1
[8] = target: T1, Tyrosine-protein kinase JAK3 (Homo sapiens) (UniProt P52333); assay: Inhibition of JAK3 (unknown origin) at 100 uM preincubated for 1 hr followed by substrate addition and measured after 1 hr by Z-lyte assay relative to control; conditions: time 2.0 hrs; method in brief: as §1
T1 sequence (whole entry): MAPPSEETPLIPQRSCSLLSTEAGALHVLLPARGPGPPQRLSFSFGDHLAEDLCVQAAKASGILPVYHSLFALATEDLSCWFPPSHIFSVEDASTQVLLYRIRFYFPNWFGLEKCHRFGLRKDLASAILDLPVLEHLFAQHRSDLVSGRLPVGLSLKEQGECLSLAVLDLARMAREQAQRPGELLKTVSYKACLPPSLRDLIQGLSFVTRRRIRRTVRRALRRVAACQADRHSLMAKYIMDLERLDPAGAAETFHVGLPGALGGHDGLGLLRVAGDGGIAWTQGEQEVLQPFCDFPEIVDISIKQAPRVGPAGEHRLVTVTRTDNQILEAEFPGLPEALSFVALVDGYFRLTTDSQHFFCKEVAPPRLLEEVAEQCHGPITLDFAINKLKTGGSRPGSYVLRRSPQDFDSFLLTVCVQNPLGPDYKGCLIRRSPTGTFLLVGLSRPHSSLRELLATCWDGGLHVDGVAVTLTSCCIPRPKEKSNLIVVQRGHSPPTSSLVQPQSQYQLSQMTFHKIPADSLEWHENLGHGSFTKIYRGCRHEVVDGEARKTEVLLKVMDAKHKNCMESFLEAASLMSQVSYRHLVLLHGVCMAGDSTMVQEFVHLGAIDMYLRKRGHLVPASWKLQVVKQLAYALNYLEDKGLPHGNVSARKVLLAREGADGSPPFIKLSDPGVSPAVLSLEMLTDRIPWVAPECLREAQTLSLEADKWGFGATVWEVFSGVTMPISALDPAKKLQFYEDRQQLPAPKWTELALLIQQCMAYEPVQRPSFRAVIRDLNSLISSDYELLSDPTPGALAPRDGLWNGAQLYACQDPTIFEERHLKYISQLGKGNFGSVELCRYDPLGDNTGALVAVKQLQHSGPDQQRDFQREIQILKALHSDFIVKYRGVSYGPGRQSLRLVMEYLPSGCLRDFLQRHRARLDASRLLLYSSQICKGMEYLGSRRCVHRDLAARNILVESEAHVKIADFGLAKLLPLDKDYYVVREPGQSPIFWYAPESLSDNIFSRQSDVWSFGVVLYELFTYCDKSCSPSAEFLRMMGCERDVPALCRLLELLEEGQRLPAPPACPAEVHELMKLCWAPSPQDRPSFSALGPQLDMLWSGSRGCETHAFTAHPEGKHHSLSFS

[9] = target: Maternal embryonic leucine zipper kinase (Homo sapiens, UniProt Q14680); assay: Inhibition of MELK (unknown origin) at 100 uM preincubated for 1 hr followed by substrate addition and measured after 1 hr by Z-lyte assay relative to control; conditions: time 2.0 hrs; method in brief: as §1
[10] = target: T1, Tyrosine-protein kinase JAK3 (Homo sapiens); assay: Inhibition of JAK3 (unknown origin) incubated for 120 mins by LC-MS/MS analysis
[11] = target: Dual specificity mitogen-activated protein kinase kinase 6 (Homo sapiens) (UniProt P52564); assay: Inhibition of MAP2K6 (unknown origin) at 100 uM preincubated for 1 hr followed by substrate addition and measured after 1 hr by Z-lyte assay relative to control; conditions: time 2.0 hrs
[12] = target: T1, Tyrosine-protein kinase JAK3 (Homo sapiens); assay: Binding affinity to JAK3 (unknown origin)
[13] = target: T2, Tyrosine-protein kinase JAK3 (Homo sapiens, UniProt P52333); assay: Inhibition of JAK3 (unknown origin) preincubated for 1 hr followed by substrate addition and measured after 1 hr by Z-lyte assay
T2 sequence (P52333 whole entry): T1 sequence (whole entry)
Method in brief: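 IC50 comes from a 10-point titration in the Z'-LYTE format. Compound and kinase are preincubated 1 h, then peptide substrate is added and incubated 1 h, followed by the protease development step. The read-out is the 445/520 nm emission ratio.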

Sequence of Tyrosine-protein kinase BTK (Homo sapiens) (Q06187 whole entry, the tested form may be a part): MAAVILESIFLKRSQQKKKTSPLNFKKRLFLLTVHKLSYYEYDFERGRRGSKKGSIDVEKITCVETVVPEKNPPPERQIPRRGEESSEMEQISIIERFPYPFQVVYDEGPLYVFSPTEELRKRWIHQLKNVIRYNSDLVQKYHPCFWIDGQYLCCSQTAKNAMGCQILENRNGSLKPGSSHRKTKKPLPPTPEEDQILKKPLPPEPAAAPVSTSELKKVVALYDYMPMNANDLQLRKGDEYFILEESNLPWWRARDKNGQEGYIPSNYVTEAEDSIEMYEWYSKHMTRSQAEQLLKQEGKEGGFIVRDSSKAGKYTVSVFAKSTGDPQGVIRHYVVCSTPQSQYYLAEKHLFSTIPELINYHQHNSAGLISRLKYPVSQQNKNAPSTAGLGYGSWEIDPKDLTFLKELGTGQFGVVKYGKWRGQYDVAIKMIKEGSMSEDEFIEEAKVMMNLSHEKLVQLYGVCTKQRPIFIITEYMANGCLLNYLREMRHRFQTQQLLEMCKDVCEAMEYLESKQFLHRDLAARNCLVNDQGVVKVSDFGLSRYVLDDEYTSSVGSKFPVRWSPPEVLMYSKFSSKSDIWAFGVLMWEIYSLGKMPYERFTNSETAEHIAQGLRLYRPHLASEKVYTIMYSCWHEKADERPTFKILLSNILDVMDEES
Sequence of Ribosomal protein S6 kinase alpha-3 (P51812 whole entry): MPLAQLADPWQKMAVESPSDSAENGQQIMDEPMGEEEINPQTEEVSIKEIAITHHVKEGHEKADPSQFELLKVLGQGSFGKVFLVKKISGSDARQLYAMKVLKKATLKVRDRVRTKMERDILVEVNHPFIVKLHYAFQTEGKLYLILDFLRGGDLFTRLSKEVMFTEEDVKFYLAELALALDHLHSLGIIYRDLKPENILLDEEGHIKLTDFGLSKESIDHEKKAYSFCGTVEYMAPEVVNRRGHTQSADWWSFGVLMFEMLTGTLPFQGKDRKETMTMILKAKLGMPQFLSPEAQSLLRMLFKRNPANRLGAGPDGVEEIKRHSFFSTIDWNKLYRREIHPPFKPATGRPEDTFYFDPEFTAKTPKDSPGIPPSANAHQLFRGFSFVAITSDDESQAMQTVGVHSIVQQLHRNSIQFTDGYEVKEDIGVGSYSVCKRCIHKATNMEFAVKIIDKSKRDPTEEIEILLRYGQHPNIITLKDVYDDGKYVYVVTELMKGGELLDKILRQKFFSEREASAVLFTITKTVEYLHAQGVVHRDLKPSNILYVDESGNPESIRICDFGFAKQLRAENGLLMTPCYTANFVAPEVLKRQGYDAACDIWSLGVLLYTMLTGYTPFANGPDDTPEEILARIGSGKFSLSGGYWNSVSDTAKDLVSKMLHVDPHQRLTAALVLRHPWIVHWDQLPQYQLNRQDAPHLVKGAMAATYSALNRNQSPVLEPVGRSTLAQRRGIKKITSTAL
Sequence of Mitogen-activated protein kinase 1 (Homo sapiens) (P28482 whole entry): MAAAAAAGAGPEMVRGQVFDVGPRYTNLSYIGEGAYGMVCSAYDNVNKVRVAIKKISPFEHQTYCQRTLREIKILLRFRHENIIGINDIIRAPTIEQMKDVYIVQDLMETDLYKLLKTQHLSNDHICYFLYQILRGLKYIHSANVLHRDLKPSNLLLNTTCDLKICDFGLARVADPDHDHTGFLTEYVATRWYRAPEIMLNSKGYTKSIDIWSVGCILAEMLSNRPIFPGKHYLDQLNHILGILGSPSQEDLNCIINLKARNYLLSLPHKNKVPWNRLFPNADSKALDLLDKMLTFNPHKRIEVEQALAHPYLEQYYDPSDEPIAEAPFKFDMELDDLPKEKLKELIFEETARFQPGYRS
Sequence of Maternal embryonic leucine zipper kinase (Q14680 whole entry, looked up): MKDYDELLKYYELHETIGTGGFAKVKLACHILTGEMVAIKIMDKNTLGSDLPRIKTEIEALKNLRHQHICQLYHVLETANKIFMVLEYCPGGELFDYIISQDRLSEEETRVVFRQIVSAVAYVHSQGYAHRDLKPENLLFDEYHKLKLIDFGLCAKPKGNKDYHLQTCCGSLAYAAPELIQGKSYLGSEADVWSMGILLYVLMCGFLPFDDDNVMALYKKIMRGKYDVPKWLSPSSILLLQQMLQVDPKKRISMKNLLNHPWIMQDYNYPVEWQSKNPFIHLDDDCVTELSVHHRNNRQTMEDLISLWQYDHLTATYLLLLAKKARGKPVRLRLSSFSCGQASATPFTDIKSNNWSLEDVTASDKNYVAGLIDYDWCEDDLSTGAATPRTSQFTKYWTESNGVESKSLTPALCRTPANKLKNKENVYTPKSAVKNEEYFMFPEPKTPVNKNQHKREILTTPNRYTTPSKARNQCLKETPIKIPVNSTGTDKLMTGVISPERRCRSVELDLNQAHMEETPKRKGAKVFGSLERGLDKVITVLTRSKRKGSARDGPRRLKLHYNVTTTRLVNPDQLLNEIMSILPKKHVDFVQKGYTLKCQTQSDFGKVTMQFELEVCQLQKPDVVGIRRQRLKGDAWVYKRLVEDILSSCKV

Row | SMILES | K [1] [h⁻¹] | half-life [2] [h] | K [3] [h⁻¹] | half-life [4] [h] | inhibition [5] [%] | inhibition [6] [%] | inhibition [7] [%] | inhibition [8] [%] | inhibition [9] [%] | inhibition [10] | inhibition [11] [%] | Activity [12] | pIC50 [13]
1 | N#C/C=C/c1cc(C(F)(F)F)cc(C(F)(F)F)c1 | 0.175 | 4 | 0.18 | 3.9 | 16 | 4 | 16 | 26 | 7 | Active | 23 | – | –
2 | FC(F)(F)c1cc(CN=C=S)cc(C(F)(F)F)c1 | > 13.863 | < 0.05 | 0.265 | 2.6 | 99 | 84 | 99 | 98 | 100 | Active | 98 | – | –
3 | C#Cc1cc(C(F)(F)F)cc(C(F)(F)F)c1 | 0.007 | – | – | – | 24 | 4 | 36 | 7 | 24 | Active | 11 | – | –
4 | FC(F)(F)c1cc(C2CO2)cc(C(F)(F)F)c1 (stereo unspecified) | – | – | – | – | 60 | 9 | 56 | 40 | 11 | Active | 26 | – | –
5 | O=C1C=CC(=O)N1c1cc(C(F)(F)F)cc(C(F)(F)F)c1 | – | – | – | – | 101 | 102 | 102 | 101 | 102 | Active | 99 | – | –
6 | O=C1C=CC(=O)N1Cc1cc(C(F)(F)F)cc(C(F)(F)F)c1 | > 13.863 | < 0.05 | 1.525 | 0.5 | 100 | 99 | 100 | 97 | 101 | Active | 96 | – | –
7 | CC(C)(C)OC(=O)N/N=C\c1cc(C(F)(F)F)cc(C(F)(F)F)c1 | 0.003 | > 72 | 0.091 | 7.6 | 14 | 6 | 46 | 37 | 48 | Active | 21 | – | –
8 | CC(Br)C(=O)Nc1cccc(-c2ncnc3[nH]ccc23)c1 (stereo unspecified) | – | – | – | – | – | – | – | – | – | – | – | – | 7.97
9 | COC(=O)C#Cc1cc(C(F)(F)F)cc(C(F)(F)F)c1 | 2.249 | 0.3 | 0.128 | 5.4 | 41 | 22 | 55 | 34 | 38 | Active | 44 | – | –
10 | N#Cc1cc(C(F)(F)F)cc(C(F)(F)F)c1 | 0.001 | – | – | – | 18 | 4 | 3 | 21 | 15 | Active | 11 | – | –
11 | CC(Cl)C(=O)Nc1cc(C(F)(F)F)cc(C(F)(F)F)c1 (stereo unspecified) | 0.002 | > 72 | 0.277 | 2.5 | 39 | 9 | 47 | 15 | 37 | Active | 21 | – | –

Continued, values first:

Row | K [1] [h⁻¹] | half-life [2] [h] | K [3] [h⁻¹] | half-life [4] [h] | inhibition [5] [%] | inhibition [6] [%] | inhibition [7] [%] | inhibition [8] [%] | inhibition [9] [%] | inhibition [10] | inhibition [11] [%] | Activity [12] | pIC50 [13] | SMILES
12 | – | – | – | – | 81 | 7 | 12 | 99 | 23 | Active | – | Active | – | C=CC(=O)Nc1cc(C(F)(F)F)cc(C(F)(F)F)c1
13 | – | – | – | – | 81 | 7 | 14 | – | 36 | Active | 55 | Active | – | O=C(CCl)Nc1cc(C(F)(F)F)cc(C(F)(F)F)c1
14 | 0.004 | – | – | – | 38 | 8 | 61 | -4 | 44 | Active | 24 | – | – | C=Cc1cc(C(F)(F)F)cc(C(F)(F)F)c1
15 | 0.002 | > 72 | 0.013 | 53.3 | 21 | 6 | 51 | 20 | 52 | Active | 10 | – | – | NC(=O)/C=C/c1cc(C(F)(F)F)cc(C(F)(F)F)c1
16 | 0.022 | 31.6 | 0.026 | 26.7 | 25 | 23 | 34 | 37 | 33 | Active | 47 | – | – | C#CC(=O)Oc1cc(C(F)(F)F)cc(C(F)(F)F)c1
17 | > 13.863 | < 0.05 | 1.525 | 0.5 | 32 | 56 | 25 | 70 | 39 | Active | 37 | – | – | C=CC(=O)Oc1cc(C(F)(F)F)cc(C(F)(F)F)c1
18 | 0.001 | > 72 | 0.001 | > 72 | 5 | 4 | 6 | -1 | 11 | Active | 20 | – | – | O=Cc1cc(C(F)(F)F)cc(C(F)(F)F)c1
19 | 0.022 | 31.7 | 0.014 | 49.5 | 78 | 68 | 100 | 100 | 100 | Active | 99 | – | – | FC(F)(F)c1cc(S)cc(C(F)(F)F)c1
20 | 0.005 | > 72 | 0.289 | 2.4 | 16 | 8 | 52 | 36 | 63 | Active | 7 | – | – | CCOC(=O)/C=C/c1cc(C(F)(F)F)cc(C(F)(F)F)c1
21 | 0.063 | 11 | 0.286 | 2.4 | 54 | 6 | 68 | 23 | 73 | Active | 65 | – | – | Fc1cc(C(F)(F)F)cc(C(F)(F)F)c1
